Measured values as given in ChEMBL document CHEMBL1147968, “Novel lbeta-methylcarbapenems having cyclic sulfonamide moieties: synthesis and evaluation of in vitro antibacterial activity” (2007).
Values after ≈ are worked out from the molar mass of the structure shown.

Experiments:
Pasteurella multocida = experiment: Antibacterial activity against Pasteurella multocida after 18 to 24 hrs by agar dilution method; assay type: functional
In short: (§1)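 MICs were determined by agar dilution on test agar. An overnight tryptosoy broth culture was diluted in the same broth to about 10⁶ cells/mL and spotted with an inoculating device onto agar containing serial twofold dilutions of compound. Plates were incubated at 37 °C for 18–20 h, and the MIC was the lowest concentration with no visible growth.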

Pseudomonas aeruginosa = experiment: Antibacterial activity against Pseudomonas aeruginosa 5455 after 18 to 24 hrs by agar dilution method; assay type: functional; in short: as §1
[1] = Antibacterial activity against Salmonella give after 18 to 24 hrs by agar dilution method; assay type: functional, Salmonella enterica subsp. enterica serovar Give; conditions: Salmonella enterica; in short: as §1
Salmonella = experiment: Antibacterial activity against Salmonella orion after 18 to 24 hrs by agar dilution method; assay type: functional; in short: as §1
Micrococcus luteus = experiment: Antibacterial activity against Micrococcus luteus ATCC 9341 after 18 to 24 hrs by agar dilution method; assay type: functional; in short: as §1
Escherichia coli [2] = experiment: Antibacterial activity against Escherichia coli TEM after 18 to 24 hrs by agar dilution method; assay type: functional; in short: as §1
Staphylococcus aureus [3] = experiment: Antibacterial activity against Staphylococcus aureus 209P after 18 to 24 hrs by agar dilution method; assay type: functional; in short: as §1
Streptococcus pneumoniae = experiment: Antibacterial activity against Streptococcus pneumoniae 0025 after 18 to 24 hrs by agar dilution method; assay type: functional; in short: as §1
Escherichia coli [4] = experiment: Antibacterial activity against Escherichia coli 086 after 18 to 24 hrs by agar dilution method; assay type: functional; in short: as §1
Streptococcus agalactiae = experiment: Antibacterial activity against Streptococcus agalactiae B after 18 to 24 hrs by agar dilution method; assay type: functional; in short: as §1
Enterococcus faecalis = experiment: Antibacterial activity against Enterococcus faecalis 2347 after 18 to 24 hrs by agar dilution method; assay type: functional; in short: as §1
Haemophilus influenzae = experiment: Antibacterial activity against Haemophilus influenzae 1210 after 18 to 24 hrs by agar dilution method; assay type: functional; in short: as §1
Priestia megaterium = experiment: Antibacterial activity against Bacillus megaterium after 18 to 24 hrs by agar dilution method; assay type: functional; in short: as §1
Trueperella pyogenes = experiment: Antibacterial activity against Corynebacterium pyogenes after 18 to 24 hrs by agar dilution method; assay type: functional; in short: as §1
Salmonella typhi = experiment: Antibacterial activity against Salmonella typhi after 18 to 24 hrs by agar dilution method; assay type: functional, Salmonella enterica subsp. enterica serovar Typhi; conditions: Salmonella enterica
In short: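 Agar dilution on test agar with serial twofold dilutions of compound. Overnight tryptosoy broth cultures diluted in the same broth to about 10⁶ cells/mL, then applied with an inoculating device. Plates incubated at 37 °C for 18–20 h.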

Escherichia coli [5] = experiment: Antibacterial activity against Escherichia coli 0114 after 18 to 24 hrs by agar dilution method; assay type: functional; in short: as §1
Escherichia coli [6] = experiment: Antibacterial activity against Escherichia coli 1507 after 18 to 24 hrs by agar dilution method; assay type: functional; in short: as §1
Escherichia coli [7] = experiment: Antibacterial activity against Escherichia coli V6311/65 after 18 to 24 hrs by agar dilution method; assay type: functional; in short: as §1
Escherichia coli [8] = experiment: Antibacterial activity against Escherichia coli 0126 after 18 to 24 hrs by agar dilution method; assay type: functional; in short: as §1
Proteus mirabilis = experiment: Antibacterial activity against Proteus mirabilis 174/3 after 18 to 24 hrs by agar dilution method; assay type: functional; in short: as §1
Staphylococcus aureus [9] = experiment: Antibacterial activity against Staphylococcus aureus 503 after 18 to 24 hrs by agar dilution method; assay type: functional; in short: as §1
Enterococcus durans = experiment: Antibacterial activity against Streptococcus durans D after 18 to 24 hrs by agar dilution method; assay type: functional; in short: as §1
Serratia marcescens = experiment: Antibacterial activity against Serratia marcescens 370 after 18 to 24 hrs by agar dilution method; assay type: functional; in short: as §1
Enterobacter cloacae = experiment: Antibacterial activity against Enterobacter cloacae 34 after 18 to 24 hrs by agar dilution method; assay type: functional; in short: as §1
Streptococcus pyogenes = experiment: Antibacterial activity against Streptococcus pyogenes 9889 after 18 to 24 hrs by agar dilution method; assay type: functional
In short: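 Agar dilution on test agar holding serial twofold dilutions of compound. Overnight tryptosoy broth cultures were diluted in the same broth to about 10⁶ cells/mL and spotted with an inoculating device. Plates were incubated at 37 °C for 18–20 h.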

Klebsiella pneumoniae = experiment: Antibacterial activity against Klebsiella pneumoniae 477 after 18 to 24 hrs by agar dilution method; assay type: functional; in short: as §1
Acinetobacter baumannii = experiment: Antibacterial activity against Acinetobacter baumannii 2289 after 18 to 24 hrs by agar dilution method; assay type: functional; in short: as §1

C[C@@H](O)[C@H]1C(=O)N2C(C(=O)O)=C(SCCNC=N)C[C@H]12 [IMIPENEM ANHYDROUS]
MIC (Pasteurella multocida): < 0.01 µg/mL
MIC (Pseudomonas aeruginosa): 3.12 µg/mL (≈ 10.4 µM)
MIC [1]: 0.2 µg/mL (≈ 0.668 µM)
MIC (Salmonella): 0.2 µg/mL (≈ 0.668 µM)
MIC (Micrococcus luteus): 0.01 µg/mL (≈ 0.0334 µM)
MIC (Escherichia coli [2]): 0.2 µg/mL (≈ 0.668 µM)
MIC (Staphylococcus aureus [3]): 0.01 µg/mL (≈ 0.0334 µM)
MIC (Streptococcus pneumoniae): < 0.01 µg/mL
MIC (Escherichia coli [4]): 0.1 µg/mL (≈ 0.334 µM)
MIC (Streptococcus agalactiae): 0.01 µg/mL (≈ 0.0334 µM)
MIC (Enterococcus faecalis): 1.56 µg/mL (≈ 5.22 µM)
MIC (Haemophilus influenzae): 6.25 µg/mL (≈ 20.9 µM)
MIC (Priestia megaterium): 0.03 µg/mL (≈ 0.1 µM)
MIC (Trueperella pyogenes): 0.01 µg/mL (≈ 0.0334 µM)
MIC (Salmonella typhi): 0.05 µg/mL (≈ 0.167 µM)
MIC (Escherichia coli [5]): 0.1 µg/mL (≈ 0.334 µM)
MIC (Escherichia coli [6]): 0.1 µg/mL (≈ 0.334 µM)
MIC (Escherichia coli [7]): 0.05 µg/mL (≈ 0.167 µM)
MIC (Escherichia coli [8]): 0.1 µg/mL (≈ 0.334 µM)
MIC (Proteus mirabilis): 0.1 µg/mL (≈ 0.334 µM)
MIC (Staphylococcus aureus [9]): < 0.01 µg/mL
MIC (Enterococcus durans): 0.1 µg/mL (≈ 0.334 µM)
MIC (Serratia marcescens): 0.2 µg/mL (≈ 0.668 µM)
MIC (Enterobacter cloacae): 0.781 µg/mL (≈ 2.61 µM)
MIC (Streptococcus pyogenes): < 0.01 µg/mL
MIC (Klebsiella pneumoniae): 0.2 µg/mL (≈ 0.668 µM)
MIC (Acinetobacter baumannii): 12.5 µg/mL (≈ 41.8 µM)
